Data: PMC8268672 (Bioorganic Chemistry, 2021)
pEC50: −log10 of the molar value. Values after ≈ are worked out from the molar mass of the structure shown. Read-outs that look alike come from different tables or passages of the source.

Assays:
Para-influenza-3 virus = test: CPE reduction assay in Vero cells; assay type: cell-based, Parainfluenza-3 virus; conditions: read-out: Antiviral EC50, Para-influenza-3 virus
Reovirus-1 = test: CPE reduction assay in Vero cells; assay type: cell-based; conditions: read-out: Antiviral EC50, Reovirus-1
Punta Toro virus = test: CPE reduction assay in Vero cells; assay type: cell-based; conditions: read-out: Antiviral EC50, Punta Toro virus
Sindbis virus = test: CPE reduction assay in Vero cells; assay type: cell-based; conditions: read-out: Antiviral EC50, Sindbis virus
Coxsackie virus B4 = test: CPE reduction assay in Vero cells; assay type: cell-based; conditions: Enterovirus B, read-out: Antiviral EC50, Coxsackie virus B4
Yellow Fever virus = test: microbe, parasite or virus in culture; assay type: cell-based; conditions: read-out: Antiviral EC50, Yellow Fever virus
MT4 cells = conditions: MT4 cell cultures; colorimetric MTT cell viability assay
[1] = test system: Madin Darby canine kidney (MDCK) cells; conditions: dog
Adeno virus-2 = test: CPE reduction assay in HEL cells; assay type: cell-based; conditions: read-out: Antiviral EC50, Adeno virus-2
[2] = test system: Aspergillus fumigatus (NCIM 2081); test: Agar disk diffusion, inhibition zone; assay type: cell-based; conditions: 100 µg/8 mm disc, triplicate, mean ± SD
[3] = test system: Klebsiella aerogenes (NCIM-2098); test: MIC, broth microdilution; assay type: cell-based; conditions: NCIM2098, read-out: Minimum inhibitory concentration (MIC), KA
How it was run: (§1)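 Antibacterial MICs by CLSI broth microdilution in Mueller-Hinton broth. Test compounds and standard drugs are serially diluted two-fold from 512 to 0.25. The bacterial broth culture is grown 2-6 h to a 0.5 McFarland turbidity, then adjusted with sterile solution to the final inoculum.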

[4] = test system: Staphylococcus aureus (ATCC 29213); test: Agar disk diffusion, inhibition zone; assay type: cell-based; conditions: 100 µg/8 mm disc, triplicate, mean ± SD
How it was run: (§2)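 Agar disk diffusion on Mueller-Hinton agar plates seeded with a standard bacterial suspension. Test compound stock in DMSO, diluted with distilled water; 8 mm sterile filter-paper discs soaked in the solution. Ampicillin was the reference. Plates incubated at 35 °C for 24 h, in triplicate. Read-out is the average inhibition-zone diameter (mm) around each disc.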

[5] = test system: Lactobacillus casei (NCIM-2651); test: Agar disk diffusion, inhibition zone; assay type: cell-based; conditions: 100 µg/8 mm disc, triplicate, mean ± SD
[6] = test system: Pseudomonas aeruginosa (MCCB 0035); test: Agar disk diffusion, inhibition zone; assay type: cell-based; conditions: 100 µg/8 mm disc, triplicate, mean ± SD
[7] = test system: Pseudomonas aeruginosa (MCCB 0035); test: MIC, broth microdilution; assay type: cell-based; conditions: read-out: Minimum inhibitory concentration (MIC), PA
How it was run: (§3)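 Broth microdilution per CLSI in Mueller-Hinton broth, using two-fold serial dilutions of test compound and reference drugs from 512 to 0.25. Bacterial broth cultures were grown 2-6 h to 0.5 McFarland turbidity, then diluted with sterile solution to the final inoculum. MIC is reported in µg/mL.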

[8] = test system: Cryptococcus neoformans (ATCC 9011); test: MIC, broth microdilution; assay type: cell-based; conditions: ATCC9011, read-out: Minimum inhibitory concentration (MIC), CN
How it was run: (§4)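 Antifungal MICs by CLSI broth microdilution in Sabouraud liquid medium. Test compounds and standard drugs are serially diluted two-fold from 512 to 0.25. The fungal broth culture is grown 24 h at 35 °C to a 0.5 McFarland turbidity, then adjusted with sterile solution to the final inoculum.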

[9] = test system: Staphylococcus aureus (ATCC 29213); test: MIC, broth microdilution; assay type: cell-based; conditions: ATCC29213, read-out: Minimum inhibitory concentration (MIC), SA
How it was run: as §1

[10] = test system: Bacillus cereus (NCIM-2458); test: Agar disk diffusion, inhibition zone; assay type: cell-based; conditions: 100 µg/8 mm disc, triplicate, mean ± SD
[11] = test system: Candida albicans (NCIM 2087); test: MIC, broth microdilution; assay type: cell-based; conditions: NCIM2087, read-out: Minimum inhibitory concentration (MIC), CA
How it was run: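 CLSI broth microdilution in Sabouraud liquid medium, with test compound two-fold serially diluted from 512 to 0.25. Fungal broth culture grown 24 h at 35 °C to 0.5 McFarland turbidity, then adjusted with sterile solution to a final […] inoculum. MIC expressed in µg/mL.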

[12] = test system: Bacillus cereus (NCIM-2458); test: MIC, broth microdilution; assay type: cell-based; conditions: NCIM2458, read-out: Minimum inhibitory concentration (MIC), BC
How it was run: as §3

[13] = test system: Klebsiella aerogenes (NCIM-2098); test: Agar disk diffusion, inhibition zone; assay type: cell-based; conditions: 100 µg/8 mm disc, triplicate, mean ± SD
[14] = test system: Aspergillus fumigatus (NCIM 2081); test: MIC, broth microdilution; assay type: cell-based; conditions: NCIM2081, read-out: Minimum inhibitory concentration (MIC), AF
How it was run: as §4

[15] = test system: Cryptococcus neoformans (ATCC 9011); test: Agar disk diffusion, inhibition zone; assay type: cell-based; conditions: 100 µg/8 mm disc, triplicate, mean ± SD
[16] = test system: Escherichia coli (ATCC 8739); test: MIC, broth microdilution; assay type: cell-based; conditions: ATCC8739, read-out: Minimum inhibitory concentration (MIC), EC
How it was run: as §3

[17] = test system: Aspergillus niger (NCIM 2191); test: MIC, broth microdilution; assay type: cell-based; conditions: NCIM2191, read-out: Minimum inhibitory concentration (MIC), AN
How it was run: as §4

[18] = test system: Streptococcus pneumonia (ATCC 49619); test: Agar disk diffusion, inhibition zone; assay type: cell-based; conditions: 100 µg/8 mm disc, triplicate, mean ± SD
[19] = test system: Salmonella typhimurium (NCIM-2501); test: Agar disk diffusion, inhibition zone; assay type: cell-based; conditions: 100 µg/8 mm disc, triplicate, mean ± SD
[20] = test system: Escherichia coli (ATCC 8739); test: Agar disk diffusion, inhibition zone; assay type: cell-based; conditions: 100 µg/8 mm disc, triplicate, mean ± SD
How it was run: as §2

[21] = test system: Candida albicans (NCIM 2087); test: Agar disk diffusion, inhibition zone; assay type: cell-based; conditions: 100 µg/8 mm disc, triplicate, mean ± SD
[22] = test system: Aspergillus niger (NCIM 2191); test: Agar disk diffusion, inhibition zone; assay type: cell-based; conditions: 100 µg/8 mm disc, triplicate, mean ± SD
How it was run: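 For the fungal strain, discs soaked in test compound solution (DMSO stock diluted with distilled water) sat on seeded Mueller-Hinton agar. Clotrimazole was the reference. Incubation ran 48 h at 35 °C, in triplicate. Zone of growth inhibition recorded in mm as the mean diameter around each disc.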

Human Coronavirus (229E) = test: CPE reduction assay in HEL cells; assay type: cell-based; conditions: read-out: Antiviral EC50, Human Coronavirus (229E)
Vaccinia virus = test: microbe, parasite or virus in culture; assay type: cell-based; conditions: Orthopoxvirus vaccinia, HEL, read-out: Antiviral EC50, Vaccinia virus
[23] = Vero cell cultures, microscopically detectable alteration of normal cell morphology

COc1c(C)c2c(c(O)c1C/C=C(\C)CCC(=O)O)C(=O)OC2 [Mycophenolic acid, mycophenolic acid, reference compound]
pEC50 (Para-influenza-3 virus; Vero): 6.40 | pEC50 (Reovirus-1): 6.40 | Minimum cytotoxic conc. (Vero cells; [23]): >100 µM | pEC50 (Punta Toro virus): 5.85 | pEC50 (Sindbis virus): 4.93 | pEC50 (Coxsackie virus B4): < 4.00 | pEC50 (Yellow Fever virus; Yellow fever virus, Vero): 6.10

Cc1cn([C@H]2C[C@H](N=[N+]=[N-])[C@@H](CO)O2)c(=O)[nH]c1=O [Azidothymidine, reference compound]
Minimum cytotoxic conc. (MT4 cells): >2 µM

CC(N)C12CC3CC(CC(C3)C1)C2 (centres unmarked) [Rimantadine, reference compound]
Cytotoxicity, Minimum cytotoxic conc. [1]: >200 µM

dextran sulfate [DS-10.000, reference compound]
pEC50 (Para-influenza-3 virus): < 4.00 | Minimum cytotoxic conc. (Vero cells): >100 µM | pEC50 (Yellow Fever virus): 6.10

Cc1ccnc2c1NC(=O)c1cccnc1N2C1CC1 [Nevirapine, reference compound]
Minimum cytotoxic conc. (MT4 cells): >4 µM

Cc1cn([C@H]2C[C@H](F)[C@@H](CO)O2)c(=O)[nH]c1=O [Alovudine, reference compound]
pEC50 (Adeno virus-2): 5.85

O=c1[nH]cnc2c1ncn2[C@H]1CC[C@@H](CO)O1 [Didanosine, reference compound]
Minimum cytotoxic conc. (MT4 cells): >50 µM

Nc1ccn([C@@H]2CS[C@H](CO)O2)c(=O)n1 [Lamivudine, reference compound]
Minimum cytotoxic conc. (MT4 cells): >20 µM

CC(=O)N[C@H]1[C@H]([C@H](O)[C@H](O)CO)OC(C(=O)O)=C[C@@H]1N=C(N)N [Zanamivir, reference compound]
Cytotoxicity, Minimum cytotoxic conc. [1]: >100 µM

Cc1ccc(S(=O)(=O)N2C(=O)CSC2c2cccc(O)c2)cc1 (centres unmarked) [5l, 2-(3-Hydroxyphenyl)-3-[(4-methylphenyl)sulfonyl]-1,3-thiazolidin-4-one]
Diameter of growth inhibition zone, AF [2]: 12 ± 2.3 mm | MIC [3]: 16 µg/mL (≈ 45.8 µM) | Diameter of growth inhibition zone, SA [4]: 14 ± 1.2 mm | Diameter of growth inhibition zone, LC [5]: 12 ± 1.6 mm | Diameter of growth inhibition zone, PA [6]: 16 ± 1.5 mm | MIC [7]: 32 µg/mL (≈ 91.6 µM) | MIC [8]: 128 µg/mL (≈ 366 µM) | MIC [9]: 64 µg/mL (≈ 183 µM) | Diameter of growth inhibition zone, BC [10]: 08 ± 0.5 mm | MIC [11]: 16 µg/mL (≈ 45.8 µM) | MIC [12]: 128 µg/mL (≈ 366 µM) | Diameter of growth inhibition zone, KA [13]: 14 ± 0.4 mm | MIC [14]: 64 µg/mL (≈ 183 µM) | Diameter of growth inhibition zone, CN [15]: 12 ± 1.4 mm | MIC [16]: 16 µg/mL (≈ 45.8 µM) | MIC [17]: 64 µg/mL (≈ 183 µM) | Diameter of growth inhibition zone, SP [18]: 10 ± 0.5 mm | Diameter of growth inhibition zone, ST [19]: 10 ± 0.3 mm | Diameter of growth inhibition zone, EC [20]: 17.8 ± 1.1 mm | Diameter of growth inhibition zone, CA [21]: 17 ± 0.5 mm | Diameter of growth inhibition zone, AN [22]: 14 ± 1.5 mm

NC(=O)c1ncn([C@@H]2O[C@H](CO)[C@@H](O)[C@H]2O)n1 [Ribavirin, reference compound]
pEC50 (Para-influenza-3 virus; Vero): 3.95 | pEC50 (Reovirus-1): < 3.60 | Minimum cytotoxic conc. (Vero cells; [23]): >250 µM | pEC50 (Sindbis virus): < 3.60 | pEC50 (Human Coronavirus (229E)): < 3.60 | Cytotoxicity, Minimum cytotoxic conc. [1]: ≥100 µM | pEC50 (Coxsackie virus B4): < 3.60 | pEC50 (Yellow Fever virus; Yellow fever virus, Vero): < 3.60

Nc1nc(O)c2ncn(COC(CO)CO)c2n1 [Ganciclovir, reference compound]
pEC50 (Vaccinia virus): < 4.00

Nc1nc2c(ncn2COCCO)c(=O)[nH]1 [Acyclovir, reference compound]
pEC50 (Vaccinia virus): < 3.60

Cc1ccc(S(=O)(=O)N2C(=O)CSC2c2cccc(F)c2)cc1 (centres unmarked) [5i, 2-(3-Fluorophenyl)-3-[(4-methylphenyl)sulfonyl]-1,3-thiazolidin-4-one]
Diameter of growth inhibition zone, AF [2]: 15 ± 0.6 mm | MIC [3]: 32 µg/mL (≈ 91.1 µM) | Diameter of growth inhibition zone, SA [4]: 17 ± 0.53 mm | Diameter of growth inhibition zone, LC [5]: 18 ± 1.62 mm | Diameter of growth inhibition zone, PA [6]: 18 ± 0.23 mm | MIC [7]: 32 µg/mL (≈ 91.1 µM) | MIC [8]: 16 µg/mL (≈ 45.5 µM) | MIC [9]: 16 µg/mL (≈ 45.5 µM) | Diameter of growth inhibition zone, BC [10]: 14 ± 0.9 mm | MIC [11]: 16 µg/mL (≈ 45.5 µM) | MIC [12]: 16 µg/mL (≈ 45.5 µM) | Diameter of growth inhibition zone, KA [13]: 12 ± 0.4 mm | MIC [14]: 8 µg/mL (≈ 22.8 µM) | Diameter of growth inhibition zone, CN [15]: 14 ± 1.3 mm | MIC [16]: 16 µg/mL (≈ 45.5 µM) | MIC [17]: 32 µg/mL (≈ 91.1 µM) | Diameter of growth inhibition zone, SP [18]: 12 ± 0.4 mm | Diameter of growth inhibition zone, ST [19]: 10 ± 0.76 mm | Diameter of growth inhibition zone, EC [20]: 22.8 ± 0.63 mm | Diameter of growth inhibition zone, CA [21]: 15 ± 0.32 mm | Diameter of growth inhibition zone, AN [22]: 11 ± 0.9 mm

NC12CC3CC(CC(C3)C1)C2 [Amantadine, reference compound]
Cytotoxicity, Minimum cytotoxic conc. [1]: >100 µM

Nc1ccn([C@H]2CC[C@@H](CO)O2)c(=O)n1 [Zalcitabine, reference compound]
pEC50 (Adeno virus-2): 4.30
